Consider 14 molecules from article PMC10373183 (ACS Omega, 2023).

Entries after “also recorded” stand apart in the source; their conditions may differ.

One data set deals with U937 cells. Put plainly: CellTiter-Glo Luminescent cell viability assay. To be noted: for inhibition at 25 µM / inhibition at 50 µM / inhibition at 100 µM / inhibition at 200 µM / GI50: Homo sapiens; for inhibition at 25 µM / inhibition at 50 µM / inhibition at 100 µM / inhibition at 200 µM: U-937, 72 h, read-out: percent inhibition at various concentrations of compounds (CellTiter-Glo, antiproliferative); for GI50: U-937, read-out: antiproliferative (U937) GI50; for antiproliferative activity (in words) / percent inhibition at various concentrations of compounds (CellTiter-Glo, antiproliferative): U937 cells; for antiproliferative activity (in words): CellTiter-Glo, four concentrations; for percent inhibition at various concentrations of compounds (CellTiter-Glo, antiproliferative): 72 h, Mitomycin C = 100%, DMSO = 0%. In kind it is cell-based, human. The procedure, abridged: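 U937 cells incubated 72 h with test compound at four concentrations; CellTiter-Glo reagent added at equal volume, shaken 2 min to lyse, then held 10 min at room temperature before luminescence read. Viability = RLU test × 100/RLU control, converted to percent inhibition. GI50 fitted from percent inhibition. Mitomycin C positive control; DMSO diluent as negative control.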

Data set [1] in a line: LDH release cytotoxicity assay. In kind it is cell-based. To be noted: human, U937 cells. The procedure, abridged:
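U937 cells plated and exposed to test compound at several concentrations for 4 h at 37 °C, with Triton X-100 as positive cytotoxicity control. Plates spun 1000 RPM for 5 min. Supernatants mixed with LDH detection reagent for 10 min in the dark at room temperature, then read at OD 490 nm. LC50 fitted from percent activity.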
A general note: LDH leaks from cells whose membrane has failed.

Turning to `CCCOc1ccc(CCNS(=O)(=O)c2c(C)n[nH]c2C)cc1OCCC` [MR-S1-12, N-(3,4-Dipropoxyphenethyl)-3,5-dimethyl-1H-pyrazole-4-sulfonamide], in the data set with U937 cells, the inhibition at 25 µM was determined as 35.9%, the inhibition at 50 µM is 94.9%, the inhibition at 100 µM came out at 100% and the inhibition at 200 µM worked out at 99.3%. In the data set with U937 cells, the GI50 is 3.3 µM and the “antiproliferative activity (in words)” value is given as “good antiproliferative activity; also recorded: potent”. Moreover, in data set [1], the inhibition at 4 h, 12.5 µM was -2.2%; the inhibition at 4 h, 25 µM was found to be 0.7%; the inhibition at 4 h, 50 µM was -2.7%; the inhibition at 4 h, 100 µM was -0.9%.
As for “N-(3,4-Bis(methoxy-d3)phenethyl-d6)-3,5-dimethyl-1H-pyrazole-4-sulfonamide [MR-S1-10]”, the “percent inhibition at various concentrations of compounds (CellTiter-Glo, antiproliferative)” value with U937 cells (25 μM compound) is given as “–8.1%”; in the data set on U937 cells (50 μM compound), “–37.5%”; in the data set with U937 cells (100 μM compound), “–39.0%”; with U937 cells (200 μM compound), “–14.5%”. Further, the “antiproliferative activity (in words)” value in the data set with U937 cells is “less anti-proliferative activity”.
As for `Cc1nn(C)c(C)c1S(=O)(=O)NCCC1=CCCCC1` [MR-S1-2, N-(2-(Cyclohex-1-en-1-yl)ethyl)-1,3,5-trimethyl-1H-pyrazole-4-sulfonamide], in the data set with U937 cells, the inhibition at 25 µM is 24.8%, the inhibition at 50 µM came out at 29.3%, the inhibition at 100 µM was 42.2% and the inhibition at 200 µM is 58%. The GI50 with U937 cells was more than 200 µM. Moreover, in data set [1], the inhibition at 4 h, 12.5 µM is -1.3%; the inhibition at 4 h, 25 µM was -3.6%; the inhibition at 4 h, 50 µM was -3.1%; the inhibition at 4 h, 100 µM is -5.3%.
For the molecule `Cc1n[nH]c(C)c1S(=O)(=O)NCCc1ccccc1` [MR-S1-3, 3,5-Dimethyl-N-phenethyl-1H-pyrazole-4-sulfonamide], in the data set on U937 cells, the inhibition at 25 µM was found to be 12.7%, the inhibition at 50 µM worked out at 24.5%, the inhibition at 100 µM stood at 31.8% and the inhibition at 200 µM came out at 74.8%. In the data set with U937 cells, the GI50 was 16 µM and the “antiproliferative activity (in words)” value is given as “moderate anti-proliferative activity”. Further, in data set [1], the inhibition at 4 h, 12.5 µM is -0.9%; the inhibition at 4 h, 25 µM was -2.4%; the inhibition at 4 h, 50 µM was -1.3%; the inhibition at 4 h, 100 µM was -1.3%.
On to `Cc1nn(C)c(C)c1S(=O)(=O)NCCc1c[nH]c2ccccc12` [MR-S1-17, N-(2-(1H-Indol-3-yl)ethyl)-1,3,5-trimethyl-1H-pyrazole-4-sulfonamide], for which, in the data set on U937 cells, the inhibition at 25 µM is 18.6%, the inhibition at 50 µM came to 12.9%, the inhibition at 100 µM is 32.2% and the inhibition at 200 µM is 12.9%. In the data set with U937 cells, the GI50 was more than 200 µM and the “antiproliferative activity (in words)” value was “impotent; also recorded: less anti-proliferative activity”. In addition, in data set [1], the inhibition at 4 h, 12.5 µM is -0.9%; the inhibition at 4 h, 25 µM is -2%; the inhibition at 4 h, 50 µM was -2%; the inhibition at 4 h, 100 µM was -1.6%.
As for `Cc1nn(C)c(C)c1S(=O)(=O)NCCc1ccc(Cl)cc1` [MR-S1-6, N-(4-Chlorophenethyl)-1,3,5-trimethyl-1H-pyrazole-4-sulfonamide], in the data set with U937 cells, the inhibition at 25 µM was found to be 40.5%, the inhibition at 50 µM was found to be 17.9%, the inhibition at 100 µM came out at 28.4% and the inhibition at 200 µM is 44.2%. The GI50 with U937 cells was more than 200 µM. For the same molecule, in data set [1], the inhibition at 4 h, 12.5 µM was 3.3%; the inhibition at 4 h, 25 µM is -1.3%; the inhibition at 4 h, 50 µM is -2%; the inhibition at 4 h, 100 µM was -1.6%.
With `Cc1n[nH]c(C)c1S(=O)(=O)N[C@H](C)c1cccc2ccccc12` [MR-S1-14, (R)-3,5-Dimethyl-N-(1-(naphthalen-1-yl)ethyl)-1H-pyrazole-4-sulfonamide], in the data set on U937 cells, the inhibition at 25 µM was 27.6%, the inhibition at 50 µM was 32.9%, the inhibition at 100 µM is 68.7% and the inhibition at 200 µM came out at 98.9%. For the same molecule, in the data set with U937 cells, the GI50 was found to be 9.4 µM and the “antiproliferative activity (in words)” value is recorded as “good antiproliferative activity; also recorded: most potent”. In addition, in data set [1], the inhibition at 4 h, 12.5 µM was -2.4%; the inhibition at 4 h, 25 µM was -4%; the inhibition at 4 h, 50 µM was -0.9%; the inhibition at 4 h, 100 µM is -3.1%.
Regarding `Cc1nn(C)c(C)c1S(=O)(=O)N[C@H](C)c1cccc2ccccc12` [MR-S1-15, (R)-1,3,5-Trimethyl-N-(1-(naphthalen-1-yl)ethyl)-1H-pyrazole-4-sulfonamide], in the data set with U937 cells, the inhibition at 25 µM came out at 19.5%, the inhibition at 50 µM was determined as 65.1%, the inhibition at 100 µM is 88.5% and the inhibition at 200 µM was determined as 101%. For the same molecule, in the data set on U937 cells, the GI50 turned out to be 3 µM and the “antiproliferative activity (in words)” value is “good antiproliferative activity; also recorded: most potent”. In data set [1], the inhibition at 4 h, 12.5 µM amounted to 0%; the inhibition at 4 h, 25 µM was -1.3%; the inhibition at 4 h, 50 µM is -1.8%; the inhibition at 4 h, 100 µM was -2.7%.
Consider `COc1ccc(CCNS(=O)(=O)c2c(C)n[nH]c2C)cc1OC` [MR-S1-9, N-(3,4-Dimethoxyphenethyl)-3,5-dimethyl-1H-pyrazole-4-sulfonamide], for which, in the data set with U937 cells, the inhibition at 25 µM was -0.5%, the inhibition at 50 µM is -26.2%, the inhibition at 100 µM is -21.2% and the inhibition at 200 µM was 2%. In the data set on U937 cells, the 50% growth inhibitory concentration (GI50) was more than 200 µM and the “antiproliferative activity (in words)” value is “impotent; also recorded: less anti-proliferative activity”. In data set [1], the inhibition at 4 h, 12.5 µM was -2.7%; the inhibition at 4 h, 25 µM amounted to 2.7%; the inhibition at 4 h, 50 µM is 2.4%; the inhibition at 4 h, 100 µM was -2.4%.
For the molecule `Cc1n[nH]c(C)c1S(=O)(=O)NCCC1=CCCCC1` [MR-S1-1, N-(2-(Cyclohex-1-en-1-yl)ethyl)-3,5-dimethyl-1H-pyrazole-4-sulfonamide], in the data set with U937 cells, the inhibition at 25 µM worked out at 18.6%, the inhibition at 50 µM is 34.5%, the inhibition at 100 µM came to 54.2% and the inhibition at 200 µM was 64.2%. For the same molecule, in the data set on U937 cells, the GI50 stood at 1.7 µM and the “antiproliferative activity (in words)” value is given as “moderate anti-proliferative activity”. In data set [1], the inhibition at 4 h, 12.5 µM was -0.9%; the inhibition at 4 h, 25 µM was -2.2%; the inhibition at 4 h, 50 µM is -0.4%; the inhibition at 4 h, 100 µM was -1.8%.
For `CCOCCn1c(C2CCN(S(=O)(=O)c3c(C)n[nH]c3C)CC2)nc2ccccc21` [MR-S1-19, 2-(1-((3,5-Dimethyl-1H-pyrazol-4-yl)sulfonyl)piperidin-4-yl)-1-(2-ethoxyethyl)-1H-benzo[d]imidazole], in the data set on U937 cells, the inhibition at 25 µM was -5%, the inhibition at 50 µM came to 2.2%, the inhibition at 100 µM is -1.3% and the inhibition at 200 µM was found to be 18%. Besides, in the data set on U937 cells, the GI50 was more than 200 µM and the “antiproliferative activity (in words)” value was “impotent; also recorded: less anti-proliferative activity”. In data set [1], the inhibition at 4 h, 12.5 µM was -4.9%; the inhibition at 4 h, 25 µM is -1.3%; the inhibition at 4 h, 50 µM is -1.8%; the inhibition at 4 h, 100 µM was -4%.
`Cc1n[nH]c(C)c1S(=O)(=O)NCCc1cccc(Cl)c1` [MR-S1-7, N-(3-Chlorophenethyl)-3,5-dimethyl-1H-pyrazole-4-sulfonamide]: in the data set on U937 cells, the inhibition at 25 µM is 14.5%, the inhibition at 50 µM came out at 13.4%, the inhibition at 100 µM was 24.2% and the inhibition at 200 µM is 51.6%. The GI50 in the data set on U937 cells is more than 200 µM. Moreover, in data set [1], the inhibition at 4 h, 12.5 µM is -2%; the inhibition at 4 h, 25 µM was -2.4%; the inhibition at 4 h, 50 µM was determined as 0.9%; the inhibition at 4 h, 100 µM is -3.1%.
Regarding `Cc1n[nH]c(C)c1S(=O)(=O)NCCc1ccc(Cl)cc1` [MR-S1-5, N-(4-Chlorophenethyl)-3,5-dimethyl-1H-pyrazole-4-sulfonamide], in the data set on U937 cells, the inhibition at 25 µM is 48.3%, the inhibition at 50 µM stood at 44.2%, the inhibition at 100 µM is 61.5% and the inhibition at 200 µM was determined as 78.7%. In addition, in the data set with U937 cells, the GI50 came out at 16 µM and the “antiproliferative activity (in words)” value is listed as “moderate anti-proliferative activity”. Moreover, in data set [1], the inhibition at 4 h, 12.5 µM is -1.8%; the inhibition at 4 h, 25 µM was -2.2%; the inhibition at 4 h, 50 µM is -0.2%; the inhibition at 4 h, 100 µM is -2.7%.
Take `Cc1nn(C)c(C)c1S(=O)(=O)N1CCC(c2nc3ccccc3[nH]2)CC1` [MR-S1-18, 2-(1-((1,3,5-Trimethyl-1H-pyrazol-4-yl)sulfonyl)piperidin-4-yl)-1H-benzo[d]imidazole]: in the data set with U937 cells, the inhibition at 25 µM stood at 11.7%, the inhibition at 50 µM was found to be 36.4%, the inhibition at 100 µM stood at 43.9% and the inhibition at 200 µM came to 83.4%. Also, in the data set with U937 cells, the GI50 was 92.6 µM and the “antiproliferative activity (in words)” value is “good antiproliferative activity”. Also, in data set [1], the inhibition at 4 h, 12.5 µM amounted to 0.2%; the inhibition at 4 h, 25 µM is -1.8%; the inhibition at 4 h, 50 µM was found to be 0.2%; the inhibition at 4 h, 100 µM is -0.4%.

Broadly, the GI50 is the concentration that inhibits growth by half.
